Screening data deposited in PubChem BioAssay by several laboratories.
Phagocyt inh – inhibitors of macrophage phagocytosis | AID 1029 | J774A.1 macrophage IgG-bead phagocytosis, imaging | inhibition, % at 5 µM | 0.07% of 110,000 active;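 active = inhibition above the mean of the plate negative controls plus 5 SD, cut at about 13% in these data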;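 also: phagocytic index as fraction of beads internalized from green versus red external bead signal; plate controls were DMSO negative control for no effect and cytochalasin-D positive control for full effect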
CD11b adhes inh – CD11b/CD18-fibrinogen binding inhibition; P05107+P11215; K562 CD11b/CD18 adhesion to fibrinogen, ATPlite luminescence; Mn2+ added to activate the integrin; inhibition, % at 10 µM; 0.54% of 93,000 active; AID 1497;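 active = primary inhibition of 50% or more at 10 µM, then 40% or more on retest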
Target sequence (P05107 whole entry, looked up, other chains not shown): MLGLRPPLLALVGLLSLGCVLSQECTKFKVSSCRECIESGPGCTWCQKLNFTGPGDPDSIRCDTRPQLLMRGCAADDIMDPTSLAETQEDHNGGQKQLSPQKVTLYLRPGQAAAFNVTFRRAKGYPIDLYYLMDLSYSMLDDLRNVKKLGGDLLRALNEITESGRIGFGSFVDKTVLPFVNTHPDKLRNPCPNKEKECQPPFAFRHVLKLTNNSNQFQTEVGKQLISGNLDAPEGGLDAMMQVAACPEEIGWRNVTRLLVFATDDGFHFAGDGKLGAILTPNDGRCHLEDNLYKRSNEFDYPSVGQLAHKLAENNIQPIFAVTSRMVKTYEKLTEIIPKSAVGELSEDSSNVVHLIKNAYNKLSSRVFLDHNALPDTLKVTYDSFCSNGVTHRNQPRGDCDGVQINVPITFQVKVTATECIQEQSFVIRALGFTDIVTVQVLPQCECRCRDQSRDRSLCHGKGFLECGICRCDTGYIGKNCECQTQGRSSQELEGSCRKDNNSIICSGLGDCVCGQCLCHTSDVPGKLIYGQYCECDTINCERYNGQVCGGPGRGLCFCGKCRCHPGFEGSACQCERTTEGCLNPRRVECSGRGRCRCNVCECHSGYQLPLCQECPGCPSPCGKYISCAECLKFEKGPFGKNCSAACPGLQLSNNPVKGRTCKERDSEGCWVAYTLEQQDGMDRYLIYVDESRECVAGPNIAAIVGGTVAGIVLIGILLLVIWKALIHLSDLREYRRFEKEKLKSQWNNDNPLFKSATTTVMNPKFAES
Mac1 fbg enh – enhancers of human CD11b/CD18 binding to fibrinogen; P05107+P11215; K562 CD11b/CD18 adhesion to fibrinogen, ATPlite luminescence; activation, % at 10 µM; 0.07% of 93,000 active; AID 1499;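 active = 10 µM primary screen giving 50% or more activity, confirmed by 40% or more on retest at that dose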
Ecoli tolC – E. coli tolC mutant growth inhibition. E. coli BW25113 tolC mutant growth, OD615. growth inhibition, % at 10 µM (by protocol). 2.2% of 65,000 active. AID 573;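 active = growth inhibition at or above a cutoff equal to the mean over every tested compound plus 3 SD, cut at about 60% in these data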;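 also: growth measured after 20 h incubation at 37 °C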
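test system = E. coli BW25113 ΔtolC::kan bacteria | medium = LB with kanamycin 50 µg/mL | signal = OD at 615 nm | schedule = 37 °C, 20 h exposure | evaluation = % inhibition of E. coli growth | compound dosing = one dose of 10 µM final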
Ecoli WT expand – E. coli BW25113 growth inhibition, expanded screen; 0.15% of 98,000 active; OD600 absorbance; growth inhibition, % at 100 µM; AID 710;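 active = growth inhibition above about 50% at one test dose, limit read from the data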;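 also: growth measured after 20 h incubation at 37 °C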
Active calls of the source: *; · = no result shown. This is one part of a sample in which hits are shown more often than they occur.

SMILES | Phagocyt inh | CD11b adhes inh | Mac1 fbg enh | Ecoli tolC | Ecoli WT expand
O=C(CSc1nnc(Cc2cccs2)n1Cc1ccco1)Nc1ccc(Br)cc1 | 1 | 1 | 9 | 100* | -9
COc1ccc(C(=O)NCc2nnc(SCC(=O)Nc3nc4ccccc4s3)o2)cc1OC | -8 | · | · | · | ·
N#C/C(=C/c1cccs1)c1nc2ccccc2[nH]1 | -5 | · | · | · | ·
CCOC(=O)C(C)/C(C)=N/NC(N)=S (centres undefined) | 6 | · | · | · | ·
CCOC(=O)c1ccc(NS(=O)(=O)c2ccc(SC)cc2)cc1 | 0 | -13 | -1 | 70* | 2
FC(F)(F)c1cnc(NNC(=S)Nc2ccccc2Cl)c(Cl)c1 | -3 | 100* | -10 | · | ·
COc1ccc(-c2cnc(SCC(=O)Nc3ccc4c(c3)OCO4)n2Cc2ccco2)cc1 | 0 | 33 | -1 | 66* | -19
CCOC(=O)c1c(C)[nH]c(C)c1C(=O)Cn1nnc(-c2ccccc2C)n1 | · | · | · | 63* | -18
NC1=C([N+](=O)[O-])C(c2ccc(F)cc2)C2=C(CCCC2=O)O1 (centres undefined) | -3 | · | · | · | ·
CCCCSc1nc2c(c(C(F)(F)F)c1C#N)CCC2 | -1 | 19 | 1 | · | 2
COc1ccc(Cc2nnc(N/N=C/c3ccc(O)cc3O)[nH]c2=O)cc1OC | -9 | · | · | · | ·
CCOC(=O)c1sc(NC(=O)c2cc(-c3ccccc3C)nc3ccccc23)c(C#N)c1C | 2 | 93* | -7 | · | 2
Cc1ccc2[nH]c3c(c2c1)CCc1cn[nH]c1-3 | 0 | · | · | 100* | 39
O=C(c1noc2c1CCc1ccccc1-2)N1CCc2ccccc2C1 | 0 | · | -2 | 87* | -8
CN1C(=O)NC(c2ccc(O)cc2)C(C(=O)c2cccs2)C1(O)C(F)(F)F (centres undefined) | · | 1 | 3 | 58 | 80*
CCn1cc(C(=O)O)c(=O)c2cc(F)c(N3CCN(S(=O)(=O)c4ccc(NC(C)=O)cc4)CC3)cc21 | -2 | -2 | 4 | · | ·
COC(=O)c1c(NC(=O)CSc2nnnn2-c2ccccc2)sc2c1CCC(C)C2 (centres undefined) | · | · | · | 2 | -13
CCN(CC)c1nc(N)c2c(N)nc3c(c2c1C#N)CC(c1ccccc1)O3 (centres undefined) | 1 | 14 | 0 | 76* | -4
[O-][N+]1=c2ccc(Nc3ccccc3)cc2=NC12CCCCC2 | 3 | 3 | 1 | 90* | 23
COC(=O)CSC1=NS(=O)(=O)c2ccccc21 | 1 | 69 | -8 | 0 | -8
C/C(=N\NS(=O)(=O)c1ccc(C)c([N+](=O)[O-])c1)c1cc2ccccc2o1 | -1 | 20 | -3 | · | 9
CCCCOC(=O)Nc1cc(C(=O)OC)ccc1C(=O)OC | 0 | 3 | 4 | 67* | -1
CCOC(=O)c1ccccc1NC(=O)C(C)Oc1ccccc1 (centres undefined) | 1 | · | · | 69* | 13
COc1ccccc1NC(=O)N(Cc1cccs1)Cc1cc2cc3c(cc2[nH]c1=O)OCO3 | -6 | · | · | · | ·
Cc1cccc(-c2noc(CN(C(=O)c3ccc(Br)o3)C(C)C)n2)c1 | -1 | 8 | 11 | 63* | -11
SMILES | Phagocyt inh | CD11b adhes inh | Mac1 fbg enh | Ecoli tolC | Ecoli WT expand
O=S(=O)(c1ccccc1)N1CCN=C1SCc1cccc(Cl)c1 | -3 | · | · | · | ·
N#CCSc1n[nH]c2nc3c(c(=O)n12)C1(CCCC1)Cc1ccccc1-3 | 1 | 78* | -7 | 98* | 7
CCOC(=O)c1sc2nc(CC(=O)OC)nc(N3CCN(c4ccccn4)CC3)c2c1C | -3 | 2 | -5 | 66* | -23
CC1CCC(C(C)C)C(OC(=O)COC(=O)c2ccc(=O)[nH]c2)C1 (centres undefined) | -2 | 4 | -3 | 63* | 2
CC(C)C(NC(=O)OCc1ccccc1)C(=O)NCc1ccc(C(=O)O)cc1 (centres undefined) | -13 | · | · | · | ·
Cc1nn(-c2ccccc2)c(C)c1C(=O)OCC(=O)c1c(N)n(CC(C)C)c(=O)n(C)c1=O | 1 | 65* | -7 | 1 | -10
COc1ccc(CN(C(=O)CN2C(=O)C(C)Oc3ccccc32)C2CCCC2)c(OC)c1 (centres undefined) | -2 | -16 | 3 | 67* | -6
CCCCOC(=O)Nc1ccc(C(=O)OC)cc1 | 0 | 0 | -4 | -16 | -6
Cc1nc2ccccc2nc1OCc1ccccc1 | -9 | · | · | · | ·
CCCCC(=O)Nc1ccc(NC(=S)NC(=O)CCCCl)cc1OC | -8 | · | · | · | ·
COC(=O)c1sccc1NC(=O)c1ccc(OC)cc1 | -1 | -10 | -1 | 34 | -8
c1csc(-c2nc3nc4ccccc4nc3n2Cc2ccc3c(c2)OCO3)c1 | 0 | · | · | 66* | -4
CN(C)c1ccc(N/C=C/C(=O)c2ccco2)cc1 | 179* | 27 | 4 | · | -1
Cc1ccc(NC(=O)COc2ccc(CCO)cc2-n2nc3ccccc3n2)cc1C | -11 | 1 | 9 | · | ·
CCC1(C)Cc2ccccc2-c2nc3n(c(=O)c21)CCCCC3 (centres undefined) | -1 | -4 | 3 | 100* | 2
CC(=O)Oc1c(C)cc(Cl)cc1C(=O)Nc1ccc([N+](=O)[O-])cc1Cl | -7 | · | · | · | ·
Cc1ccc(NC(=O)CN2C(=O)S/C(=C\c3cccn3-c3cccc(C(=O)O)c3)C2=O)c(C)c1 | 2 | -17 | 87* | · | -4
COC(=O)c1sccc1NC(=O)c1ccc(Cl)s1 | -1 | -6 | 0 | 72* | -9
S=C(c1ccc(-c2ccccc2Cl)o1)N1CCOCC1 | 0 | -3 | -5 | 37 | 5
COC(=O)c1ccc(OC)c(CSc2nnc(COc3ccc(Cl)cc3)o2)c1 | · | 25 | 10 | 52 | -24
Cc1nnc(SC(=O)N2c3ccccc3Sc3ccccc32)s1 | -2 | 10 | -1 | 69* | -10
COc1ccc(N2C(=O)CCC(C(=O)NCCN3CCOCC3)C2c2ccc(OC)c(OC)c2)cc1 (centres undefined) | 44* | 1 | -1 | -9 | -5
O=C(COc1ccc(S(=O)(=O)NCc2ccccc2)cc1)NCC1CCCO1 (centres undefined) | 24* | 4 | 1 | -15 | -2
CCOC(=O)c1ccccc1-c1csc(NS(=O)(=O)c2ccc(Cl)cc2)n1 | 0 | 54* | -4 | · | 5
c1ccc(-c2nc(-c3cccnc3)n[nH]2)cc1 | -5 | 3 | 2 | · | ·
SMILES | Phagocyt inh | CD11b adhes inh | Mac1 fbg enh | Ecoli tolC | Ecoli WT expand
O=C(CSc1nc2ccccc2n1S(=O)(=O)c1ccccc1)N1CCCC1 | -6 | -5 | 0 | · | ·
Cc1cccc(Cc2c(C)nc3c(C(=O)NCc4ccco4)cnn3c2C)c1 | 1 | 10 | -2 | 75* | 7
Cc1ccc(Cl)cc1N1CCN(C(=O)c2cc3c(=O)[nH]c4ccccc4c3n2C)CC1 | 1 | · | · | · | ·
COC(=O)c1ccc(SCC(=O)NC2CCCCC2)c([N+](=O)[O-])c1 | 4 | · | · | · | ·
CCOc1ccccc1NC(C)C(=O)Nc1cc(C(F)(F)F)ccc1N1CCOCC1 (centres undefined) | -12 | 13 | -2 | · | ·
N#Cc1nc(COc2ccc(F)cc2)oc1N1CCN(Cc2ccccc2)CC1 | -1 | · | · | 65* | -13
CCOc1cc(C)c(C(C)C)cc1S(=O)(=O)N1CC(C)OC(C)C1 (centres undefined) | -1 | 6 | 3 | 68* | 2
